PRMT1 FP inh = inhibitors of human PRMT1. recombinant PRMT1, activity-based probe fluorescence polarization. AID 652257. inhibition, % at 2.79 µM. Q99873. hit rate 1.3% among 370,000;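 active = inhibition above about 21% made by adding two undisclosed values, limit read from the data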
Target sequence (Q99873 whole entry, looked up): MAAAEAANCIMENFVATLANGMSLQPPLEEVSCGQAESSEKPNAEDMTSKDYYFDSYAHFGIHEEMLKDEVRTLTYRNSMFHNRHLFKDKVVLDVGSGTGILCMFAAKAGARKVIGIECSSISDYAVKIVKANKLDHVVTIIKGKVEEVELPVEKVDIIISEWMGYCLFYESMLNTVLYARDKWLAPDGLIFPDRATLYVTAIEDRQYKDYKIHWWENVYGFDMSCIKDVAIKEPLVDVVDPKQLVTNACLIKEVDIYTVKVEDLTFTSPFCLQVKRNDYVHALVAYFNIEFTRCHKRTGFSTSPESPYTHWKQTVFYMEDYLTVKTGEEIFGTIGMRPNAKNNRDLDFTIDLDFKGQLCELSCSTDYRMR
SIAE primary = blocks human sialic acid acetylesterase; Q9HAT2; inhibition, % at 9.66 µM; hit rate 0.69% among 370,000; SIAE FP-Rh probe binding, fluorescence polarization; AID 1053197;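 active = inhibition above a cutoff: mean of compounds within the control limits plus 3 SD of those, cut at about 17% in these data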;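 note: 0% = plate median of compound wells and 100% = probe without SIAE protein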
mABHD4 FP = inhibits mouse alpha/beta hydrolase domain 4 | inhibition, % at 8.92 µM | hit rate 0.54% among 370,000 | purified mABHD4, FP-Rh probe fluorescence polarization | Q8VD66;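 active = inhibition exceeding the mean over every tested compound plus 3 SD, cut at about 30% in these data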;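 note: 0% = plate median of compound wells and 100% = S159A mutant with DMSO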
Target sequence (Q8VD66 whole entry, looked up, the tested form may be a part): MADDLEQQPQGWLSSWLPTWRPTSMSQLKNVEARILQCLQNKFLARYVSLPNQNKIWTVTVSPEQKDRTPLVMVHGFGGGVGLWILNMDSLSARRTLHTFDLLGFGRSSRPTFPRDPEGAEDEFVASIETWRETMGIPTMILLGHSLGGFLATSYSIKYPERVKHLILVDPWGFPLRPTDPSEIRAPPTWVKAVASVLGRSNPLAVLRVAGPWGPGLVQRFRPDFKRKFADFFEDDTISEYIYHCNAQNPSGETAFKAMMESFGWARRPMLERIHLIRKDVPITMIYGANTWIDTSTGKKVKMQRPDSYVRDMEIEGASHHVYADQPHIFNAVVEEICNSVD
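Test system: mouse ABHD4 enzyme, wild type. Reagent: FP-Rh fluorescent activity-based probe, added after compound pre-incubation. Timing: pre-incubation 45 min, probe exposure 60 min, at 25 °C. Technique: FP readout, ex 525 nm / em 598 nm. Benchmarks: high control S159A mutant with DMSO, low control median of compound wells.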
TCR CD3 inh = inhibitors of human TCR-CD3 interaction; TAMRA-labeled TCR probe fluorescence, biochemical; hit rate 0.37% among 360,000; inhibition, % at 9.4 µM; in the data active = inhibition above about 19%;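 note: recombinant mutant TCR 2C K166C tagged with TAMRA read by polarization; 0% = receptor in buffer alone and 100% = receptor with positive control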
rCAG RNA binder = binds r(CAG) RNA repeats | hit rate 1.3% among 370,000 | r(CAG) RNA repeat, TO-PRO-1 dye displacement fluorescence | inhibition, % at 3 µM;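 active = inhibition above the plate cutoff, the mean of all test compounds on that plate plus 3 SD, cut at about 35% in these data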;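 note: 0% = DMSO alone and 100% = 100 µM mitoxantrone as full dye displacement; higher means more dye released from RNA so lower well fluorescence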
rCAG binder conf = r(CAG) RNA repeat binding, confirmation | shares compounds with rCAG RNA binder | TO-PRO-1 dye displacement fluorescence | inhibition, % at 3 µM | hit rate 70% among 4,300;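 active = inhibition above a per-plate cutoff, the mean inhibition of sample wells plus 3 SD, cut at about 35% in these data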;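 note: loss of TO-PRO-1 fluorescence as compound displaces dye from 1x1 AA loop RNA; 0% = DMSO only wells and 100% = 100 µM mitoxantrone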
DNA CAG counter = DNA CAG dye complex inhibition counter-screen. hit rate 94% among 4,300. shares compounds with rCAG RNA binder. d(CAG) DNA oligo TO-PRO-1 dye displacement, fluorescence. AID 652068. inhibition, % at 3 µM;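 active = inhibition above its plate's cutoff, the mean test-well inhibition plus 3 SD, cut at about 4.8% in these data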;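 note: 0% = DNA dye mix with DMSO and 100% = 100 µM mitoxantrone; hits displace the dye from DNA and so lower well fluorescence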
PRMT1 confirm = confirmation of human PRMT1 inhibitors; shares compounds with PRMT1 FP inh; recombinant His-PRMT1, activity-based probe fluorescence polarization; inhibition, % at 2.79 µM; hit rate 42% among 3,300; AID 687036;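 active = mean inhibition across replicates above the hit cutoff derived for the earlier primary screen, cut at about 22% in these data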
ABHD4 confirm = confirmation of mouse ABHD4 inhibitors. inhibition, % at 8.92 µM. hit rate 55% among 1,800. purified mABHD4, FP-Rh probe fluorescence polarization. shares compounds with mABHD4 FP. AID 720658;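 active = mean inhibition across replicates above the hit cutoff set in the primary screen, cut at about 30% in these data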;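 note: 0% = wild-type ABHD4 with DMSO and 100% = catalytically dead S159A mutant with DMSO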
SIAE confirm = human SIAE inhibition, confirmation; shares compounds with SIAE primary; SIAE FP-Rh activity-based probe, fluorescence polarization; inhibition, % at 9.66 µM; hit rate 13% among 2,300; AID 1117263;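 active = mean inhibition of the replicates above the hit cutoff set in the primary screen, cut at about 17% in these data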;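 note: 0% = SIAE with DMSO and probe and 100% = probe without SIAE; inhibitors lower polarization as more probe stays unbound to SIAE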
* hit, by the source's call; nt = no result given. An excerpt weighted towards active compounds, which were near 3.3% of everything screened.

SMILES	PRMT1 FP inh	SIAE primary	mABHD4 FP	TCR CD3 inh	rCAG RNA binder	rCAG binder conf	DNA CAG counter	SIAE confirm	others
COc1cccc(/C=C2/NC(=O)N(CC(=O)Nc3ccc(C)cc3)C2=O)c1OCc1cccc(C(=O)O)c1	0	6	-2	2	23	nt	nt	nt
CCC[C@H]1[C@@H](OC(=O)N2CCN(c3ccccc3)CC2)CC[C@@]23CCCN2C(=O)CCC[C@@H]13	1	4	4	nt	nt	nt	nt	nt
Cc1ccc(NS(=O)(=O)c2cc([N+](=O)[O-])ccc2NNC(=S)Nc2cc(C)ccc2C)c(C)c1	5	31*	-28	3	50*	84*	44*	1
COc1ccc(NC(=S)NNc2ccc([N+](=O)[O-])cc2S(=O)(=O)Nc2ccc(C)cc2C)cc1	24*	47*	39*	-4	39*	81*	45*	-5	ABHD4 confirm=38*
Cc1nc(N2C(=O)C(=O)/C(=C(/O)c3ccccc3)C2c2ccco2)sc1C (stereo unspecified)	3	-5	7	-2	19	nt	nt	nt
O=C(/C(=N/N=C/c1ccc(O)c(O)c1O)c1ccccc1)c1ccccc1	27*	33*	53*	13	61*	74*	42*	-5	ABHD4 confirm=47*
C[C@H]1[C@@H](OC(=O)NCc2cccc(C(F)(F)F)c2)CC[C@@]23CCCN2C(=O)CCC[C@@H]13	-6	3	-1	nt	nt	nt	nt	nt
COc1ccc(NC(=O)Nc2nc(C(N)Cc3ccc(C(F)(F)F)cc3)cs2)cc1 (stereo unspecified)	-3	29*	26	-6	37*	17	2	16
O=C(CSc1nnc(-c2ccncc2)n1-c1ccccc1)Nc1cccc2ccccc12	-10	4	-2	nt	5	nt	nt	nt
O=C(c1ccccc1F)N1CCN(c2ccccc2F)CC1	-1	-2	-2	12	-6	nt	nt	nt
COC(=O)[C@H](C)N(Cc1cn(Cc2ccccc2)nn1)S(=O)(=O)c1ccccc1Br	-3	-2	-4	nt	1	nt	nt	nt
CCCN1C(=O)c2cccc3c(N4CCCCC4)ccc(c23)C1=O	84*	20*	11	-8	-18	nt	nt	7	PRMT1 confirm=51*
O=C(NC(=S)Nc1cccc2c(O)cccc12)c1ccccc1[N+](=O)[O-]	10	23*	48*	11	39*	12	7.3*	-4	ABHD4 confirm=-11
Nc1ccc2c(S(=O)(=O)O)cccc2c1S(=O)(=O)O	14	-1	2	9	4	nt	nt	nt
CCCCCCCCSC1=CC(=O)C(OC)=C(OC)C1=O	39*	21*	39*	-5	4	nt	nt	6	PRMT1 confirm=88*;ABHD4 confirm=52*
COc1cc(CNc2cccc3[nH]c(C(F)(F)F)nc23)cc(OC)c1	3	18*	3	-5	44*	35*	18*	8
COc1ccc(Br)cc1/C=C(\C(=O)O)c1ccc(S(=O)(=O)N2CCCC2)s1	7	-4	30*	-6	52*	47*	14*	nt	ABHD4 confirm=13
O=c1ccn([C@@H]2O[C@H](CNCc3c(OCc4ccccc4F)ccc4ccccc34)[C@@H](O)[C@H]2O)c(=O)[nH]1	0	2	1	0	8	nt	nt	nt
O=C(CSc1ccc(Cl)cc1)NC1=NN(c2ccccc2)C(=O)C1	1	25*	21	0	55*	27	10*	-3
O=[N+]([O-])c1cc(/C=N/Nc2nc3ccccc3[nH]2)c(O)cc1O	1	23*	49*	-1	36*	29	13*	22*	ABHD4 confirm=72*
CCCCCNC(=O)c1ccc2c(=O)[nH]c3c(C(=O)NCC4CCCO4)sc(=S)n3c2c1 (stereo unspecified)	0	-1	32*	12	59*	86*	62*	nt	ABHD4 confirm=40*
C/C(CC(=O)N1CCN(C=O)CC1)=N\NC(=O)c1cc2ccccc2cc1O	2	20*	40*	13	53*	22	9.2*	3	ABHD4 confirm=35*
COc1ccc(NS(=O)(=O)c2ccc3c(c2)[C@H]2C=CC[C@H]2[C@@H](c2ccc(C(=O)O)cc2)N3)cc1	38*	29*	44*	4	96*	92*	67*	20*	PRMT1 confirm=21*;ABHD4 confirm=61*
O=C(O)c1cccc(N/N=C/c2cc(Br)cc(Br)c2O)c1	5	31*	56*	14	95*	83*	48*	3	ABHD4 confirm=80*
O=c1c2cc3cccnc3nc2ncn1CCc1c[nH]c2ccccc12	4	7	9	nt	11	nt	nt	nt
SMILES	PRMT1 FP inh	SIAE primary	mABHD4 FP	TCR CD3 inh	rCAG RNA binder	rCAG binder conf	DNA CAG counter	SIAE confirm	others
Cc1ccc(S(=O)(=O)N2[C@@H](c3ccc(F)cc3)C(C(=O)O)=CC[C@H]2c2cccc(C)c2)cc1	2	1	5	-10	9	nt	nt	nt
COc1ccc(-c2csc(NC(=O)Nc3ccccc3)n2)cc1	1	44*	-2	-5	40*	14	16*	14
O=C(O)c1ccc(N/N=C/c2ccc(-c3ccc(Cl)cc3Cl)o2)cc1	7	18*	57*	6	92*	84*	51*	20*	ABHD4 confirm=67*
CCOc1cc(/C=C2\SC(=S)N(Nc3ccccc3)C2=O)ccc1O	1	-168	-245	-105	30	nt	nt	nt
C/C(=N\NC(=O)c1cc2ccccc2cc1O)c1cc2ccccc2o1	-3	17*	26	5	50*	40*	15*	10
COc1ccc(C(=O)Nc2ccnn2C2CCN(C(=O)C3CCOC3)CC2)cc1 (stereo unspecified)	5	4	14	-1	-1	nt	nt	nt
Cc1cccc(NC(=S)N/N=C/c2c[nH]c3ccccc23)c1	4	32*	8	1	36*	23	14*	28*
Cc1cccc(CCNC(=O)c2ccc(Sc3ccccc3Cl)c([N+](=O)[O-])c2)c1	-10	-6	-8	nt	2	nt	nt	nt
Cc1ccc([N+](=O)[O-])cc1-c1[nH]c(-c2ccc(O)c(O)c2)nc1-c1ccccc1	1	34*	27	11	35*	37*	19*	-17
COC(=O)C1CN(Cc2cn(Cc3ccc(C)cc3)nn2)CCS(=O)(=O)N1Cc1ccc(Cl)cc1 (stereo unspecified)	-2	6	-1	nt	6	nt	nt	nt
C/C(=N/Nc1ccc(C(=O)O)cc1)c1ccc2c(c1)Nc1ccccc1S2	13	17*	56*	7	45*	81*	41*	28*	ABHD4 confirm=81*
C#CCNC(=O)C[C@H]1C[C@@]2(C(=O)OC)C(=C[C@H](COCc3ccccc3)O[C@@H]2C)N(Cc2ccc(Cl)cc2Cl)C1=O	2	-1	-9	nt	7	nt	nt	nt

Bioassay records from PubChem BioAssay.
